From ChEMBL document CHEMBL4364256, “Design, synthesis and biological evaluation of antimicrobial diarylimine and -amine compounds targeting the interaction between the bacterial NusB and NusE proteins” (Eur J Med Chem, 2019)
In brackets after ≈: the same amount, converted by molar mass.

How the values were obtained:
[1] = tested on: Enterococcus faecium; assay: Antimicrobial activity against Enterococcus faecium ATCC 19433 incubated for 20 hrs by microdilution method; format: functional; conditions: ATCC 19433, 20 h
Outline: (§1)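 Broth microdilution MIC testing done following CLSI guidelines.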

[2] = tested on: Staphylococcus aureus; assay: microbe, parasite or virus in culture; conditions: ATCC 25923, 20 h
[3] = microbe, parasite or virus in culture; conditions: Enterobacter cloacae, ATCC 13047, 20 h
[4] = tested on: Streptococcus pneumoniae; assay: Antimicrobial activity against Streptococcus pneumoniae ATCC 49619 incubated for 20 hrs by microdilution method; format: functional; conditions: ATCC 49619, 20 h; outline: as §1
[5] = tested on: Acinetobacter baumannii; assay: Antimicrobial activity against Acinetobacter baumannii ATCC 19606 incubated for 20 hrs by microdilution method; format: functional; conditions: ATCC 19606 = CIP 70.34 = JCM 6841, 20 h; outline: as §1
[6] = tested on: Staphylococcus aureus; assay: microbe, parasite or virus in culture; conditions: ATCC 29213, 20 h
[7] = tested on: Bacillus subtilis; assay: Inhibition of N-terminal LgBiT-fused Bacillus subtilis NusB expressed in Escherichia coli BL21(DE3)pLysS interaction with C- terminal SmBiT-fused Bacillus subtilis NusE expressed in Escherichia coli BL21(DE3)pLysS at 100 uM preincubated for 10 mins followed by NusE addition and measured after 10 mins by nano-glo luciferase assay relative to control
Outline: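 NusB and NusE were mixed 1:1 at 1 µM in PBS, with compound at 100 µM. The read-out was percent inhibition of the NusB-NusE interaction.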

[8] = tested on: Pseudomonas aeruginosa; assay: Antimicrobial activity against Pseudomonas aeruginosa ATCC 27853 incubated for 20 hrs by microdilution method; format: functional; conditions: ATCC 27853, 20 h; outline: as §1

| SMILES | MIC [1] [µg/mL] | MIC [2] [µg/mL] | MIC [3] [µg/mL] | MIC [4] [µg/mL] | MIC [5] [µg/mL] | MIC [6] [µg/mL] | inhibition [7] [%] | MIC [8] [µg/mL] |
| --- | --- | --- | --- | --- | --- | --- | --- | --- |
| C#Cc1cccc(/N=C/c2cc(O)ccc2[N+](=O)[O-])c1 | > 256 | 256 (≈ 961 µM) | > 256 | > 256 | 256 (≈ 961 µM) | 256 (≈ 961 µM) | 52.2 | > 256 |
| C#Cc1cccc(NCc2cc(C(=O)OC)ccc2O)c1 | 32 (≈ 114 µM) | 32 (≈ 114 µM) | > 256 | 8 (≈ 28.4 µM) | > 256 | 16 (≈ 56.9 µM) | 57.1 | > 256 |
| O=[N+]([O-])c1ccc(O)c(CNc2ccc(C(F)(F)F)cc2)c1 | 32 (≈ 102 µM) | 8 (≈ 25.6 µM) | 256 (≈ 820 µM) | 16 (≈ 51.2 µM) | 32 (≈ 102 µM) | 8 (≈ 25.6 µM) | 54.1 | > 256 |
| C#Cc1cccc(NCc2cc([N+](=O)[O-])ccc2O)c1 | 16 (≈ 59.6 µM) | 16 (≈ 59.6 µM) | > 256 | 8 (≈ 29.8 µM) | 128 (≈ 477 µM) | 16 (≈ 59.6 µM) | 47.7 | > 256 |
| CC(C)(C)c1ccc(/N=C/c2cc([N+](=O)[O-])ccc2O)cc1 | > 256 | 4 (≈ 13.4 µM) | > 256 | 128 (≈ 429 µM) | > 256 | 32 (≈ 107 µM) | 38.8 | > 256 |
| C#Cc1cccc(/N=C/c2cc(OC)ccc2O)c1 | > 256 | > 256 | > 256 | > 256 | 128 (≈ 509 µM) | > 256 | 29.3 | > 256 |
| O=[N+]([O-])c1ccc(O)c(/C=N/c2ccccc2O)c1 | > 256 | 4 (≈ 15.5 µM) | > 256 | 64 (≈ 248 µM) | 128 (≈ 496 µM) | 16 (≈ 62 µM) | 57.7 | > 256 |
| C#Cc1cccc(NCc2cc(OC)ccc2O)c1 | 64 (≈ 253 µM) | 64 (≈ 253 µM) | > 256 | 8 (≈ 31.6 µM) | > 256 | 32 (≈ 126 µM) | 58.3 | > 256 |
| O=[N+]([O-])c1ccc(O)c(/C=N/c2cccc3ccccc23)c1 | > 256 | 4 (≈ 13.7 µM) | > 256 | 32 (≈ 109 µM) | 128 (≈ 438 µM) | 16 (≈ 54.7 µM) | 43.4 | > 256 |
| C#Cc1cccc(/N=C/c2cc(C(=O)OC)ccc2O)c1 | > 256 | 128 (≈ 458 µM) | > 256 | 128 (≈ 458 µM) | 64 (≈ 229 µM) | > 256 | 41.4 | 256 (≈ 917 µM) |
| C#Cc1cccc(/N=C/c2cc(F)ccc2O)c1 | > 256 | 256 (≈ 1070 µM) | > 256 | 256 (≈ 1070 µM) | 256 (≈ 1070 µM) | > 256 | 28.1 | 256 (≈ 1070 µM) |
| C#Cc1cccc(/N=C/c2cccc([N+](=O)[O-])c2)c1 | > 256 | 256 (≈ 1020 µM) | > 256 | > 256 | 16 (≈ 63.9 µM) | 128 (≈ 511 µM) | 24.7 | > 256 |
| CO[C@H]1/C=C/O[C@@]2(C)Oc3c(C)c(O)c4c(O)c(c(/C=N/N5CCN(C)CC5)c(O)c4c3C2=O)NC(=O)/C(C)=C\C=C\[C@H](C)[C@H](O)[C@@H](C)[C@@H](O)[C@@H](C)[C@H](OC(C)=O)[C@@H]1C [RIFAMPIN] | 2 (≈ 2.43 µM) | 0.0125 (≈ 0.0152 µM) | > 256 | 0.0625 (≈ 0.0759 µM) | 4 (≈ 4.86 µM) | 0.0125 (≈ 0.0152 µM) |  | > 256 |
| O=[N+]([O-])c1ccc(O)c(CNc2ccc(Cl)cc2)c1 | 32 (≈ 115 µM) | 8 (≈ 28.7 µM) | 128 (≈ 459 µM) | 16 (≈ 57.4 µM) | > 256 | 4 (≈ 14.4 µM) | 53.6 | 256 (≈ 919 µM) |
| C#Cc1cccc(NCc2cc([N+](=O)[O-])ccc2OC)c1 | > 256 | > 256 | > 256 | > 256 | > 256 | > 256 | 56.1 | > 256 |
| O=[N+]([O-])c1ccc(O)c(/C=N/c2cccc(C(F)(F)F)c2)c1 | > 256 | 16 (≈ 51.6 µM) | 256 (≈ 825 µM) | 32 (≈ 103 µM) | 256 (≈ 825 µM) | 64 (≈ 206 µM) | 56.2 | > 256 |
| C#Cc1cccc(/N=C/c2cc(CC#N)ccc2O)c1 | > 256 | 256 (≈ 983 µM) | > 256 | > 256 | 64 (≈ 246 µM) | > 256 | 49.9 | > 256 |
| C#Cc1cccc(NCc2cc(C#N)ccc2O)c1 | 64 (≈ 258 µM) | 32 (≈ 129 µM) | > 256 | 16 (≈ 64.4 µM) | > 256 | 32 (≈ 129 µM) | 64.8 | > 256 |

| SMILES | MIC [1] [µg/mL] | MIC [2] [µg/mL] | MIC [3] [µg/mL] | MIC [4] [µg/mL] | MIC [5] [µg/mL] | MIC [6] [µg/mL] | inhibition [7] [%] | MIC [8] [µg/mL] |
| --- | --- | --- | --- | --- | --- | --- | --- | --- |
| O=[N+]([O-])c1ccc(O)c(CNc2cccc(O)c2)c1 | > 256 | 64 (≈ 246 µM) | > 256 | 128 (≈ 492 µM) | > 256 | 128 (≈ 492 µM) | 66.7 | > 256 |
| O=[N+]([O-])c1ccc(O)c(/C=N/c2ccc(C(F)(F)F)cc2)c1 | 256 (≈ 825 µM) | 8 (≈ 25.8 µM) | > 256 | 16 (≈ 51.6 µM) | 256 (≈ 825 µM) | 16 (≈ 51.6 µM) | 68.9 | > 256 |
| O=[N+]([O-])c1ccc(O)c(/C=N/C2CCCCC2)c1 | > 256 | 4 (≈ 16.1 µM) | > 256 | 16 (≈ 64.4 µM) | 256 (≈ 1030 µM) | 8 (≈ 32.2 µM) | 68.3 | > 256 |
| C#Cc1cccc(/N=C/c2cc([N+](=O)[O-])cc(Br)c2O)c1 | > 256 | 32 (≈ 92.7 µM) | > 256 | 128 (≈ 371 µM) | 256 (≈ 742 µM) | 32 (≈ 92.7 µM) | 74.1 | > 256 |
| C#Cc1cccc(NCc2cc(F)ccc2O)c1 | 32 (≈ 133 µM) | 32 (≈ 133 µM) | > 256 | 16 (≈ 66.3 µM) | 128 (≈ 531 µM) | 32 (≈ 133 µM) | 61.8 | > 256 |
| O=C(O)c1cccc(NCc2cc([N+](=O)[O-])ccc2O)c1 | > 256 | > 256 | > 256 | > 256 | > 256 | > 256 | 50.8 | > 256 |
| C#Cc1cccc(NCc2cccc([N+](=O)[O-])c2O)c1 | > 256 | 128 (≈ 477 µM) | > 256 | 256 (≈ 954 µM) | > 256 | 16 (≈ 59.6 µM) | 64.5 | > 256 |
| C#Cc1cccc(/N=C/c2cc(C#N)ccc2O)c1 | 256 (≈ 1040 µM) | 32 (≈ 130 µM) | > 256 | 128 (≈ 520 µM) | > 256 | 64 (≈ 260 µM) | 61.3 | > 256 |
| C#Cc1cccc(/N=C/c2cc(Cl)cc(Cl)c2O)c1 | 256 (≈ 882 µM) | 32 (≈ 110 µM) | > 256 | 8 (≈ 27.6 µM) | 128 (≈ 441 µM) | 64 (≈ 221 µM) | 54.2 | > 256 |
| O=[N+]([O-])c1ccc(O)c(/C=N/c2ccccc2C(F)(F)F)c1 | 256 (≈ 825 µM) | 8 (≈ 25.8 µM) | > 256 | 32 (≈ 103 µM) | > 256 | 16 (≈ 51.6 µM) | 53.1 | > 256 |
| C#Cc1cccc(/N=C/c2ccccc2O)c1 | > 256 | 256 (≈ 1160 µM) | > 256 | > 256 | > 256 | > 256 | 25.7 | > 256 |
| C#Cc1cccc(NCc2ccccc2O)c1 | > 256 | > 256 | > 256 | > 256 | > 256 | > 256 | 20.3 | > 256 |
| C#Cc1cccc(/N=C/c2cccc([N+](=O)[O-])c2O)c1 | 256 (≈ 961 µM) | 256 (≈ 961 µM) | > 256 | 256 (≈ 961 µM) | > 256 | 256 (≈ 961 µM) | 87.7 | 256 (≈ 961 µM) |
| O=[N+]([O-])c1ccc(O)c(/C=N/c2ccccc2)c1 | > 256 | 4 (≈ 16.5 µM) | > 256 | 32 (≈ 132 µM) | 256 (≈ 1060 µM) | 16 (≈ 66.1 µM) | 39.2 | > 256 |
| C#Cc1cccc(/N=C/c2cc([N+](=O)[O-])ccc2OC)c1 | > 256 | > 256 | > 256 | > 256 | > 256 | > 256 | 40.4 | > 256 |
| O=[N+]([O-])c1ccc(O)c(CNc2ccccc2O)c1 | 256 (≈ 984 µM) | 16 (≈ 61.5 µM) | 256 (≈ 984 µM) | 64 (≈ 246 µM) | 128 (≈ 492 µM) | 32 (≈ 123 µM) | 81.5 | 256 (≈ 984 µM) |
| C#Cc1ccccc1/N=C/c1cc([N+](=O)[O-])ccc1O | > 256 | 4 (≈ 15 µM) | > 256 | 32 (≈ 120 µM) | > 256 | 16 (≈ 60.1 µM) | 71.4 | > 256 |
| O=[N+]([O-])c1ccc(O)c(CNc2cccc3ccccc23)c1 | 16 (≈ 54.4 µM) | 4 (≈ 13.6 µM) | > 256 | 16 (≈ 54.4 µM) | 256 (≈ 870 µM) | 4 (≈ 13.6 µM) | 47.4 | > 256 |
